Assay results as given in PubChem BioAssay AID688 (PCMD, 2007).
In all, about 27,000 compounds went through this assay and about 250 (0.93%) were called active.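 The calls were made as follows: active = mutant luminescence inhibited past about 50% while wild type luminescence and mutant growth stay under set limits (limit read from the data); inconclusive = mutant versus wild type luminescence inhibition gap past a set limit; inactive = the rest.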 The sample as a whole holds a higher share of actives than the screen did.

Experiment: mutant yeast GCN4 reporter luminescence inhibitors – S. cerevisiae, eIF2B-epsilon R284H, Beta-Glo luminescence, primary screen (AID 688)
Settings: GCN4-lacZ luminescence; growth inhibition: measured here: mutant yeast growth, toxicity, concentration not given here; inhibition: stronger effect = higher value, screened at 25 µM (by protocol)
In short: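 Assay system: yeast eIF2B-epsilon R284H mutant carrying GCN4–beta-galactosidase fusion / Buffer or medium: YPD / Incubation: 16 h growth with compound at 30 °C, 90 min Beta-Glo step / Detection: Beta-Glo luminescence after Z-buffer lysis, growth by 595 nm absorbance / Read-out: % inhibition of reporter signal and growth versus controls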
In the case of `C=CCn1c(SCCOc2ccc(OC)cc2)nnc1C(NC(=O)c1ccc(OC)cc1)C(C)C` (configuration not stated), the growth inhibition is reported as -10% and the inhibition is reported as 21.4% (inactive).
With `O=C1c2ccncc2C(=O)N1C1CCCCC1` the growth inhibition was 8.93% and the inhibition was 68.7% (active).
With `O=C1c2ccccc2C(=O)N1CCCc1nc(-c2ccccc2)no1` the growth inhibition was -5.56% and the inhibition was -17.2% (inactive).
With `Nn1c(Cc2cccc3ccccc23)nnc1SCC(=O)N1CC(=O)Nc2ccccc21` the growth inhibition was 7.35% and the inhibition was 9.26% (inactive).
For `CC(=O)NC1=NN(C(C)=O)C(C)(c2ccc(Cl)s2)S1` (configuration not stated), the growth inhibition was 6.67% and the inhibition was 44.3% (inactive).
In the case of `O=C(NCc1ccc(Cl)c(Cl)c1)c1cccnc1`, the growth inhibition is reported as -25% and the inhibition is reported as 24.4% (inactive).
With `O=C(CSc1nnc(-c2cccnc2)n1CCc1ccccc1)NCc1ccccc1` the inhibition was -28.6% (inactive).
For `Cc1c(Nc2nc3ccccc3nc2NS(=O)(=O)c2cccs2)c(=O)n(-c2ccccc2)n1C`, the growth inhibition was 5% and the inhibition was -33.1% (inactive).
For `CC(C)(C)n1nnnc1C(c1ccc(Cl)cc1)N1CCSCC1` (configuration not stated), the growth inhibition was -17.4% and the inhibition was 13.7% (inactive).
With `C/C(=N\NS(=O)(=O)c1ccc(Br)cc1)c1cccs1` the growth inhibition was 2.78% and the inhibition was 11% (inactive).
With `Cc1ccnc(NC(=O)c2ccc(NC(=O)c3ccco3)cc2)c1` the growth inhibition was -8.33% and the inhibition was 8.24% (inactive).
With `COc1ccc(-n2nnnc2SCC(=O)Nc2ccccc2)cc1` the growth inhibition was -13.6% and the inhibition was 0.65% (inactive).
With `CCOC(=O)c1ccccc1NS(=O)(=O)c1ccc(OC)cc1` the growth inhibition was 10.5% and the inhibition was -13% (inactive).
With `Cc1ccc(C2(C(F)(F)F)N=C3Sc4cc(C)cc(C)c4N3C(=O)N2)cc1` (configuration not stated) the growth inhibition was -4.76% and the inhibition was 31.4% (inactive).
For `Cc1ccc(NC(=O)N2CCC(c3nc4c(nnn4Cc4c(F)cccc4Cl)c(=O)[nH]3)CC2)cc1`, the growth inhibition was 6.06% and the inhibition was 14.6% (inactive).
With `Cc1cccc2c(=O)n3c(nc12)CCCCC3` the growth inhibition was 25.8% and the inhibition was 13.2% (inactive).
In the case of `CCOC(=O)C1=C(CSc2nnnn2C)N(C)C(=O)NC1c1ccccc1` (configuration not stated), the growth inhibition is reported as -2.7% and the inhibition is reported as 19.9% (inactive).
For `O=C(O)c1cc(S(=O)(=O)N2CCCCCC2)c(Cl)cc1Cl`, the inhibition was 8.58% (inactive).
For `O=C(O)CCSc1nnc(-c2ccccc2)n1-c1ccccc1`, the growth inhibition was -9.09% and the inhibition was 19.8% (inactive).
In the case of `COc1ccc(C2CC(=O)C=C(NCC3CCCO3)C2)cc1` (configuration not stated), the growth inhibition is reported as 10.8% and the inhibition is reported as 17.6% (inactive).
For `O=c1c2ccccc2oc2nc3n(c(=O)c12)CCCS3`, the growth inhibition was 4% and the inhibition was 24.9% (inactive).
For `Oc1ccc2ccc3cccc[n+]3c2c1`, the growth inhibition was -4.35% and the inhibition was 53.1% (active).
In the case of `Cc1cc(N2CCN(S(=O)(=O)c3ccc(C)c(C)c3)CC2)c2ccccc2n1`, the growth inhibition is reported as 3.23% and the inhibition is reported as 10.4% (inactive).
With `O=C(O)CSc1nccn1-c1cccc(Cl)c1` the growth inhibition was -14.3% and the inhibition was -8.74% (inactive).
With `COc1ccc(C2C(C(C)=O)=C(O)C(=O)N2Cc2cccnc2)cc1` (configuration not stated) the inhibition was -0.66% (inactive).
For `CC(=O)NC1(c2cccc(F)c2)CCN(CC(=O)NC(C)C)CC1`, the growth inhibition was 4.55% and the inhibition was 8.86% (inactive).
With `COc1ccc(CNCCCO)cc1OC` the growth inhibition was 8.33% and the inhibition was -1.06% (inactive).
With `CCOC(=O)c1cnc(SCC(=O)NCc2ccco2)nc1N` the growth inhibition was 5.17% and the inhibition was -10.3% (inactive).
For `COC(=O)C1=C(C)Nc2ncnn2C1c1cccnc1` (configuration not stated), the growth inhibition was 10% and the inhibition was 1.7% (inactive).
For `Cc1cccc(N2C(=O)c3cccnc3C2=O)c1`, the growth inhibition was -42.9% and the inhibition was 27.9% (inactive).
For `CC1(C)CC(=O)C=C(N2CCCC2)C1`, the inhibition was 30.3% (inactive).
With `COc1ccccc1NC(=O)CC(NCCN(C)C)C(=O)O` (configuration not stated) the growth inhibition was 18.9% and the inhibition was 15.2% (inactive).
In the case of `Cc1cc(C)n(-c2cc(Oc3ccccc3)ncn2)n1`, the growth inhibition is reported as -5.56% and the inhibition is reported as 0% (inactive).
In the case of `O=C(Cc1ccccc1)Nc1c(C(=O)N2CCCCCC2)cnn1-c1ccccc1`, the growth inhibition is reported as 8.33% and the inhibition is reported as -14.8% (inactive).
In the case of `O=C(NCC(=O)N(Cc1cccs1)C(C(=O)NC1CCCCC1)c1ccco1)c1cccs1` (configuration not stated), the growth inhibition is reported as -12.9% and the inhibition is reported as 9.07% (inactive).
In the case of `CC1(C)CC(=O)C=C(NCCN2CCNCC2)C1`, the growth inhibition is reported as 9.46% and the inhibition is reported as 32.9% (inactive).
With `O=C(CSc1nnc(-c2ccccn2)n1-c1ccccc1)Nc1ccc2c(c1)OCO2` the growth inhibition was -57.1% and the inhibition was 55.6% (active).
With `Cc1ccc(C2=CSC3=NS(=O)(=O)CCN23)cc1C` the growth inhibition was -2.38% and the inhibition was 1.24% (inactive).
For `COc1ccc(CN(CC(=O)NC2CCCC2)C(=O)CCC(=O)Nc2cc(C)on2)cc1`, the growth inhibition was -15.6% and the inhibition was -35.1% (inactive).
For `Cc1ccc(N2C(=O)CC(Sc3ncn[nH]3)C2=O)cc1` (configuration not stated), the growth inhibition was 23.8% and the inhibition was -7.91% (inactive).
In the case of `Cc1cccc(NC(=O)/C(=C\c2ccco2)NC(=O)c2ccccc2)c1`, the growth inhibition is reported as 10.8% and the inhibition is reported as 15.4% (inactive).
For `CCNC(=O)CN(c1ccc(C)cc1)S(=O)(=O)c1ccc(SC)cc1`, the growth inhibition was 13.8% and the inhibition was -15% (inactive).
With `COc1ccc(S(=O)(=O)N2CCCC(C(=O)N3CCN(C)CC3)C2)cc1C` (configuration not stated) the growth inhibition was 6.9% and the inhibition was -4.21% (inactive).
For `Cc1nn(C(C)CC(=O)O)c(C)c1C` (configuration not stated), the inhibition was 18.6% (inactive).
With `CCN(CC(=O)NC1CCS(=O)(=O)C1)c1nc(-c2cccnc2)nc2ccccc12` (configuration not stated) the growth inhibition was -30.9% and the inhibition was 20.1% (inactive).
For `Cc1nc(N2CCOCC2)nc2c1CCCC2`, the growth inhibition was 15% and the inhibition was 16.9% (inactive).
For `COC(=O)c1ccc(Sc2ccc(F)cc2)c(N)c1`, the growth inhibition was 27% and the inhibition was 23.2% (inactive).
For `CCOc1ccc(NC(=O)CN2CCN(CC(=O)Nc3ccc(OC)cc3)CC2)cc1`, the growth inhibition was 9.09% and the inhibition was -13.6% (inactive).
With `O=C(CCCn1c(=O)oc2ccccc21)Nc1cccnc1` the growth inhibition was -21.7% and the inhibition was 22.3% (inactive).
For `Cn1c(Cc2cccc3ccccc23)nnc1SCC(=O)N1CCN(c2cccc(Cl)c2)CC1`, the growth inhibition was 2.78% and the inhibition was 15.8% (inactive).
In the case of `OCCN1CCOCCOCCN(CCO)CCN(CCO)CC1`, the growth inhibition is reported as -9.52% and the inhibition is reported as 13.5% (inactive).
With `CCOC(=O)CSc1nccc(N(C)C)c1C#N` the growth inhibition was 12% and the inhibition was 24.8% (inactive).
In the case of `CCN(CC)CCNC(=O)CCCCCn1c(=O)[nH]c2cc(C(=O)OC)ccc2c1=O`, the growth inhibition is reported as 3.33% and the inhibition is reported as 12.9% (inactive).
With `CCOC(=O)c1c(N)sc(C(C)=O)c1C` the growth inhibition was 19.1% and the inhibition was 2.16% (inactive).
In the case of `CCOc1ccccc1NC(=O)C1CCCN(C(=O)Nc2ccccc2)C1` (configuration not stated), the growth inhibition is reported as -12.5% and the inhibition is reported as 25.3% (inactive).
In the case of `COc1ccc(Nc2nc(=O)[nH]nc2C)cc1`, the growth inhibition is reported as 20.6% and the inhibition is reported as 25.8% (inactive).
In the case of `O=c1[nH][nH]c(C(F)(F)F)c1C=NCc1ccccc1Cl`, the growth inhibition is reported as 12.5% and the inhibition is reported as 12% (inactive).
In the case of `CCCOc1cc(C)c(S(=O)(=O)n2nnc3ccccc32)cc1C`, the growth inhibition is reported as 12.9% and the inhibition is reported as 11.9% (inactive).
For `COc1ccc(NC(=O)Nc2ccc3nc(C)c(C)nc3c2)cc1`, the growth inhibition was -13.5% and the inhibition was -3.08% (inactive).
With `Cc1c(C(=O)CN2CCOCC2)[nH]c2ccccc12` the growth inhibition was 18.5% and the inhibition was 16.8% (inactive).
With `CC(C)(C)NC(=O)Cn1c(SCC(=O)Nc2nccs2)nc2ccccc21` the growth inhibition was -29.4% and the inhibition was 0.21% (inactive).
With `N=c1c2c3c(sc2ncn1CCCN1CCOCC1)CCCCC3` the growth inhibition was 3.7% and the inhibition was 23% (inactive).
In the case of `CCOC(=O)CSc1nncc2ccc(OC)c(OC)c12`, the inhibition is reported as 50.1% (active).
In the case of `N#CCSc1nc2c(c(=O)n1Cc1ccccc1)C1(CCCC1)Cc1ccccc1-2`, the inhibition is reported as 9.23% (inactive).
With `CCn1nccc1C(=O)Nc1ccc(Cl)c(Cl)c1` the growth inhibition was -8.33% and the inhibition was 37.2% (inactive).
For `CCCNC(=O)N1CCN(C(=O)NCCC)CC1`, the growth inhibition was 5.13% and the inhibition was 3.89% (inactive).
In the case of `CCCSC1=C(C#N)C(c2ccccc2C)C(C(=O)OC)C(=O)N1` (configuration not stated), the growth inhibition is reported as 12% and the inhibition is reported as -22.6% (inactive).
